16 compounds from ChEMBL document CHEMBL3046550, “Design, synthesis, and insecticidal evaluation of new benzoylureas containing amide and sulfonate groups based on the sulfonylurea receptor protein binding site for diflubenzuron and glibenclamide” (2013) can be followed below.

As usually defined, the mortality is the share of the test organisms that died.

Assay type in all cases: functional
Settings in all cases: 96 h

The test system of test [1] is Mythimna separata. The experiment in a line: Larvicidal activity against fourth instar larvae of Mythimna separata (Oriental armyworm) infected compound-treated corn leaves assessed as mortality at 100 mg/l measured after 4 days. In a few lines:
(§1)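 Petri dishes each infested with 10 fourth-instar larvae; percentage mortality scored 4 days after treatment. Three replicates per treatment, with the reported value the mean of the three.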

Test [2] deals with Mythimna separata. The experiment in a line: Larvicidal activity against fourth instar larvae ofMythimna separata (Oriental armyworm) infected compound-treated corn leaves assessed as mortality at 200 mg/l measured after 4 days. In outline: as §1
The subject of test [3] is Mythimna separata. The experiment in a line: Larvicidal activity against fourth instar larvae of Mythimna separata (Oriental armyworm) infected compound-treated corn leaves assessed as mortality at 50 mg/l measured after 4 days. In a few lines: as §1
Test [4] relates to Plutella xylostella. The experiment in a line: Larvicidal activity against second-instar larvae of Plutella xylostella (diamondback moth) infected in compound-treated cabbage leaves assessed as mortality at 200 mg/l measured after 4 days. In outline:
(§2)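 Test solutions at the different concentrations were made by dissolving compounds in DMF and adding distilled water.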

For test [5], the system named is Plutella xylostella. The experiment in a line: Larvicidal activity against second-instar larvae of Plutella xylostella (diamondback moth) infected in compound-treated cabbage leaves assessed as mortality at 20 mg/l measured after 4 days. In outline:
as §2

Test [6] concerns Mythimna separata. The test can be described thus: Larvicidal activity against fourth instar larvae of Mythimna separata (Oriental armyworm) infected compound-treated corn leaves assessed as mortality at 10 mg/l measured after 4 days. In outline:
as §1

The subject of test [7] is Plutella xylostella. The experiment in a line: Larvicidal activity against second-instar larvae of Plutella xylostella (diamondback moth) infected in compound-treated cabbage leaves assessed as mortality at 5 mg/l measured after 4 days. In a few lines:
as §2

Test [8] concerns Mythimna separata. The experiment in a line: Larvicidal activity against fourth instar larvae of Mythimna separata (Oriental armyworm) infected compound-treated corn leaves assessed as mortality at 5 mg/l measured after 4 days. In outline: as §1
The subject of test [9] is Mythimna separata. The test can be described thus: Larvicidal activity against fourth instar larvae of Mythimna separata (Oriental armyworm) infected compound-treated corn leaves assessed as mortality at 20 mg/l measured after 4 days. In outline:
as §1

For test [10], the system named is Plutella xylostella. The experiment in a line: Larvicidal activity against second-instar larvae of Plutella xylostella (diamondback moth) infected in compound-treated cabbage leaves assessed as mortality at 2 mg/l measured after 4 days. In a few lines: as §2
Test [11] deals with Mythimna separata. The test can be described thus: Larvicidal activity against fourth instar larvae of Mythimna separata (Oriental armyworm) infected compound-treated corn leaves assessed as mortality at 1 mg/l measured after 4 days. In a few lines:
as §1

Test [12] has as its system Mythimna separata. The test can be described thus: Larvicidal activity against fourth instar larvae of Mythimna separata (Oriental armyworm) infected compound-treated corn leaves assessed as mortality at 2.5 mg/l measured after 4 days. In outline:
as §1

Each structure is given as a SMILES string.

With `O=C(NC(=O)c1c(F)cccc1F)Nc1ccc(S(=O)(=O)OCCF)cc1`, the mortality at 100 µg/mL in test [1] was determined as 100%. Moreover, the mortality at 200 µg/mL in [2] is 100%; in [4], 20%. In addition, in test [3], the mortality at 50 µg/mL came out at 0%.

For `O=C(NC(=O)c1c(F)cccc1F)Nc1ccc(S(=O)(=O)OCCCl)cc1`, the mortality at 100 µg/mL in test [1] amounted to 100%. The mortality at 200 µg/mL in [2] is 100%; in [4], 30%. Besides, the mortality at 50 µg/mL in [3] came to 40%.

On to `O=C(NC(=O)c1c(F)cccc1F)Nc1ccc(S(=O)(=O)OC(C(F)(F)F)C(F)(F)F)cc1`, for which the mortality at 200 µg/mL came to 0% in test [2] and 60% in test [4]. In addition, in test [5], the mortality at 20 µg/mL amounted to 20%.

For `O=C(NC(=O)c1c(F)cccc1F)Nc1ccc(S(=O)(=O)OCCCCCl)cc1`, in [1], the mortality at 100 µg/mL is 100%. Moreover, the mortality at 200 µg/mL in test [2] was 100%; in [4], 20%. Besides, the mortality at 50 µg/mL in test [3] was 20%.

With `CCCCCOS(=O)(=O)c1ccc(NC(=O)NC(=O)c2c(F)cccc2F)cc1`, the mortality at 100 µg/mL in [1] was 100%. Besides, the mortality at 200 µg/mL in test [2] came out at 100%; in test [4], 30%. Moreover, the mortality at 50 µg/mL in [3] was 60%. Besides, the mortality at 10 µg/mL in test [6] amounted to 95%.

In the case of `CC(C)(C)NC(=O)c1ccc(NC(=O)NC(=O)c2c(F)cccc2F)cc1`, in [1], the mortality at 100 µg/mL was found to be 100%. For the same compound, the mortality at 200 µg/mL in [2] was 100%; in test [4] it was 0%. In test [3], the mortality at 50 µg/mL worked out at 50%.

With `CC(C)N(C(=O)c1ccc(NC(=O)NC(=O)c2c(F)cccc2F)cc1)C(C)C`, the mortality at 200 µg/mL in test [2] was 0%. In [5], the mortality at 20 µg/mL is 100%.

As to `CN(C(=O)c1ccc(NC(=O)NC(=O)c2c(F)cccc2F)cc1)c1ccc(Cl)cc1`, the mortality at 200 µg/mL in test [2] and in [4] was 0% throughout.

Take `O=C(NC(=O)c1c(F)cccc1F)Nc1ccc(C(=O)Nc2ccc(Cl)cc2)cc1`: the mortality at 200 µg/mL in test [2] and in test [4] was 0% throughout.

With `CCCCNC(=O)c1ccc(NC(=O)NC(=O)c2c(F)cccc2F)cc1`, the mortality at 200 µg/mL in [2] and in test [4] was 0% each time.

In the case of `O=C(NC(=O)c1c(F)cccc1F)Nc1ccc(C(=O)N2CCOCC2)cc1`, the mortality at 200 µg/mL in test [2] and in [4] was 0% each time.

Consider `CC(C)(C)c1ccc(CNC(=O)c2ccc(NC(=O)NC(=O)c3c(F)cccc3F)cc2)cc1`, for which the mortality at 200 µg/mL in [2] and in test [4] was 0% throughout.

`O=C(NC(=O)c1c(F)cccc1F)Nc1ccc(S(=O)(=O)Oc2ccc(Cl)cc2)cc1`: the mortality at 200 µg/mL in test [2] and in test [4] was 0% each time.

In the case of `CC1CCC(C(C)C)C(OS(=O)(=O)c2ccc(NC(=O)NC(=O)c3c(F)cccc3F)cc2)C1` (stereo not drawn), the mortality at 200 µg/mL in [2] and in [4] was 0% throughout.

As to `O=C(NC(=O)c1c(F)cccc1F)Nc1ccc(S(=O)(=O)OCC(F)(F)F)cc1`, the figures for the mortality at 5 µg/mL in test [7] and in test [8] were 90% and 60%, respectively. In addition, in test [1], the mortality at 100 µg/mL was determined as 100%. Besides, the mortality at 20 µg/mL in [9] and in test [5] was 100% each time. The mortality at 200 µg/mL in [2] and in test [4] was 100% each time. The mortality at 50 µg/mL in test [3] worked out at 100%. For the same compound, the mortality at 10 µg/mL in [6] came out at 100%. The mortality at 2 µg/mL in [10] is 40%.

Take `O=C(NC(=O)c1c(F)cccc1F)Nc1ccc(CO/N=C(/c2ccc(Cl)cc2)C2CC2)cc1` [FLUCYCLOXURON]: the mortality at 1 µg/mL in test [11] came out at 10%. The mortality at 5 µg/mL in test [8] was found to be 90%. Also, the mortality at 2.5 µg/mL in [12] was 50%.
